Measurements from ChEMBL document CHEMBL4138165, “Design, synthesis and biological evaluation of new β-carboline-bisindole compounds as DNA binding, photocleavage agents and topoisomerase I inhibitors” (Eur J Med Chem, 2018).
The source made the active and inactive calls. The rule behind the calls is not given here.

Experiments:
MCF7 = assay: Antiproliferative activity against human MCF7 cells after 48 hrs by MTT assay; type: functional, cell-based; settings: MCF7, 48 h
A549 = assay: Antiproliferative activity against human A549 cells after 48 hrs by MTT assay; type: functional, cell-based; settings: A549, 48 h
DU-145 = assay: Antiproliferative activity against human DU145 cells after 48 hrs by MTT assay; type: functional, cell-based; settings: DU-145, 48 h
NIH3T3 = assay: Antiproliferative activity against mouse NIH/3T3 cells after 48 hrs by MTT assay; type: functional, cell-based; settings: NIH3T3, 48 h
HeLa = assay: Antiproliferative activity against human HeLa cells after 48 hrs by MTT assay; type: functional, cell-based
[1] = biological target: T1, Topoisomerase I (Bos taurus) (UniProt Q2HPH0); assay: Inhibition of calf thymus DNA topoisomerase 1 at 20 uM using pBR322 DNA as substrate after 30 mins by agarose gel electrophoresis method
T1 sequence (whole entry): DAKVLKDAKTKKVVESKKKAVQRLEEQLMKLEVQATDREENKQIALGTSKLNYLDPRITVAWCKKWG

DNA [2] = assay: Induction of Escherichia coli pBR322 DNA cleavage at 20 uM incubated in dark condition by agarose gel electrophoresis; type: nucleic-acid assay
Summary of the method: (§1)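 pBR322 plasmid DNA was incubated with 20 µM ligand, either in the dark or under UV-light irradiation for 1 h. Products were separated by gel electrophoresis. Irradiated DNA solution alone served as the control.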

DNA [3] = assay: Induction of Escherichia coli pBR322 DNA cleavage at 20 uM incubated in presence of UV-light for 1 hr by agarose gel electrophoresis; type: nucleic-acid assay; summary of the method: as §1

With `COc1cc(-c2nc(C(c3c(C)[nH]c4ccc([N+](=O)[O-])cc34)c3c(C)[nH]c4ccc([N+](=O)[O-])cc34)cc3c2[nH]c2ccccc23)cc(OC)c1OC` the IC50 (MCF7) was 33.1 µM, the IC50 (A549) was 31.7 µM and the IC50 (DU-145) was 20.7 µM. It also gave an IC50 (NIH3T3) of 105 µM and an IC50 (HeLa) of 22.6 µM.

`COc1ccc(-c2nc(C(c3c[nH]c4ccc(F)cc34)c3c[nH]c4ccc(F)cc34)cc3c2[nH]c2ccccc23)cc1` gave an IC50 (MCF7) of 30.6 µM, an IC50 (A549) of 27.6 µM and an IC50 (DU-145) of 8.33 µM. It also gave an IC50 (NIH3T3) of 94.4 µM and an IC50 (HeLa) of 35.5 µM.

In the case of `COc1cc(-c2nc(C(c3c[nH]c4ccc(Br)cc34)c3c[nH]c4ccc(Br)cc34)cc3c2[nH]c2ccccc23)cc(OC)c1OC`, the IC50 (MCF7) is reported as 33.4 µM, the IC50 (A549) is reported as 21.8 µM and the IC50 (DU-145) is reported as 14.7 µM. The IC50 (NIH3T3) was 64.3 µM and the IC50 (HeLa) was 15.8 µM.

`Fc1ccc(-c2nc(C(c3c[nH]c4ccc(F)cc34)c3c[nH]c4ccc(F)cc34)cc3c2[nH]c2ccccc23)cc1` was tested, and the IC50 (MCF7) was 19.8 µM, the IC50 (A549) was 18.5 µM and the IC50 (DU-145) was 15.8 µM. The IC50 (NIH3T3) was 114 µM and the IC50 (HeLa) was 18.1 µM.

Compound `COc1cc(-c2nc(C(c3c[nH]c4ccccc34)c3c[nH]c4ccccc34)cc3c2[nH]c2ccccc23)cc(OC)c1OC` has an IC50 (MCF7) of 34.9 µM, an IC50 (A549) of 22.7 µM and an IC50 (DU-145) of 12.8 µM. For the same compound, the IC50 (NIH3T3) was 92.9 µM and the IC50 (HeLa) was 21.4 µM.

With `COc1ccc(-c2nc(C(c3c[nH]c4ccc(Br)cc34)c3c[nH]c4ccc(Br)cc34)cc3c2[nH]c2ccccc23)cc1` the IC50 (MCF7) was 18.6 µM, the IC50 (A549) was 9.24 µM and the IC50 (DU-145) was 2.63 µM. The IC50 (NIH3T3) was 86.3 µM and the IC50 (HeLa) was 15 µM.

For `CC[C@@]1(O)C(=O)OCc2c1cc1n(c2=O)Cc2cc3ccccc3nc2-1`, the inhibition [1] was “Active”.

Compound `Cc1[nH]c2ccc([N+](=O)[O-])cc2c1C(c1cc2c([nH]c3ccccc32)c(-c2ccc(F)cc2)n1)c1c(C)[nH]c2ccc([N+](=O)[O-])cc12` has an IC50 (MCF7) of 27.7 µM, an IC50 (A549) of 18.6 µM and an IC50 (DU-145) of 16.9 µM. For the same compound, the IC50 (NIH3T3) was 102 µM and the IC50 (HeLa) was 31.5 µM.

`COc1ccc2[nH]cc(C(c3cc4c([nH]c5ccccc54)c(-c4cc(OC)c(OC)c(OC)c4)n3)c3c[nH]c4ccccc34)c2c1` (configuration not stated) gave an IC50 (MCF7) of 44.2 µM, an IC50 (A549) of 20.4 µM and an IC50 (DU-145) of 19.5 µM. It also gave an IC50 (NIH3T3) of 100 µM and an IC50 (HeLa) of 39.8 µM.

Compound `COc1cc(-c2nc(C(c3c[nH]c4ccc(F)cc34)c3c[nH]c4ccc(F)cc34)cc3c2[nH]c2ccccc23)cc(OC)c1OC` has an IC50 (MCF7) of 13.6 µM, an IC50 (A549) of 16.9 µM and an IC50 (DU-145) of 10.1 µM. The IC50 (NIH3T3) was 118 µM and the IC50 (HeLa) was 12.2 µM.

For `COc1ccc(-c2nc(C(c3c[nH]c4ccc(OC)cc34)c3c[nH]c4ccc(OC)cc34)cc3c2[nH]c2ccccc23)cc1`, the IC50 (MCF7) was 29.9 µM, the IC50 (A549) was 18.1 µM and the IC50 (DU-145) was 16.3 µM. For the same compound, the IC50 (NIH3T3) was 102 µM and the IC50 (HeLa) was 32.5 µM.

Work on `COc1cccc2c1C(=O)c1c(O)c3c(c(O)c1C2=O)C[C@@](O)(C(=O)CO)C[C@@H]3O[C@H]1C[C@H](N)[C@H](O)[C@H](C)O1` [DOXORUBICIN] yielded an IC50 (MCF7) of 2.18 µM, an IC50 (DU-145) of 2.13 µM and an IC50 (HeLa) of 1.73 µM.

For `O=[N+]([O-])c1ccc2[nH]cc(C(c3cc4c([nH]c5ccccc54)c(-c4ccc(F)cc4)n3)c3c[nH]c4ccc([N+](=O)[O-])cc34)c2c1`, the IC50 (MCF7) was 14.4 µM, the IC50 (A549) was 6.32 µM and the Activity (DNA [2]) was “Not Active”. For the same compound, the IC50 (DU-145) was 1.92 µM, the inhibition [1] was “Active” and the IC50 (NIH3T3) was 64.2 µM. The Activity (DNA [3]) was “inactive” and the IC50 (HeLa) was 12.8 µM.

`COc1ccc(-c2nc(C(c3c[nH]c4ccccc34)c3c[nH]c4ccccc34)cc3c2[nH]c2ccccc23)cc1` showed an IC50 (MCF7) of 38.1 µM, an IC50 (A549) of 13.5 µM and an IC50 (DU-145) of 12.8 µM. The IC50 (NIH3T3) was 83.2 µM and the IC50 (HeLa) was 26.2 µM.

`COc1ccc2[nH]cc(C(c3cc4c([nH]c5ccccc54)c(-c4ccc(F)cc4)n3)c3c[nH]c4ccc(OC)cc34)c2c1` showed an IC50 (MCF7) of 34.6 µM, an IC50 (A549) of 14.6 µM and an IC50 (DU-145) of 10.6 µM. The IC50 (NIH3T3) was 110 µM and the IC50 (HeLa) was 23.7 µM.
